Experimental data: ChEMBL document CHEMBL1629437, “A novel PET marker for in vivo quantification of myelination” (Bioorg Med Chem, 2010)
Each block holds one compound with its values, some of them ahead of it. The source made the active and inactive calls.

Assays:
[1] = organism: Mus musculus; assay: Binding affinity to myelin sheath in Plp-Akt-DD transgenic mouse corpus callosum at 10 uM after 20 mins; type: tissue-based; conditions: tested as the 11C-labelled form
[2] = system: Mus musculus; assay: In vivo binding affinity to myelin sheath in Plp-Akt-DD transgenic mouse corpus callosum at 25 mg/kg, iv after 30 mins by fluorescent microscopic analysis; type: functional, organism-based; parameters: dose 25 mg/kg; conditions: tested as the 11C-labelled form
Method in brief: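 Anesthetized Plp-Akt-DD mice and control littermates received MeDAS, 25 mg/kg (about 0.5 mg), by tail vein. After 30 min they were perfused with saline and then 4% PFA. Brains were postfixed overnight, cryoprotected in 30% sucrose and cut into 10 μm cryosections. Sections were imaged directly by fluorescence microscopy, with Black-Gold staining done for comparison.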

[3] = organism: Mus musculus; assay: Binding affinity to myelin sheath in Plp-Akt-DD transgenic mouse corpus callosum by fluorescence assay; type: tissue-based
Method in brief: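 Perfusion-fixed (4% PFA) brains from Plp-Akt-DD mice and wild-type SWR/J littermates (5 months old) were cut into 10 μm coronal cryosections and stained in vitro with 10 μM MeDAS. Fluorescence was imaged in the corpus callosum from the midline to below the apex of the cingulum, 8 images per mouse, 20× objective. Images were thresholded against Black-Gold reactivity and intensity was expressed relative to WT set at 100. n = 4, unpaired Student's t-test.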

[4] = system: Lung; assay: Biodistribution in Swiss-Webster mouse lung at 3.7 MBq, iv after 30 mins; type: ADME, organism-based; conditions: in vivo, 0.5 h
Method in brief: (§1)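 About 3.7 MBq (100 μCi) of [11C]MeDAS was given by tail vein to Swiss-Webster mice, which were euthanized by cardiac excision at 5, 30 and 60 min. Heart, liver, spleen, lung, kidney, stomach and intestine were removed and counted in an automatic gamma well-counter. Results are %ID/organ, n = 3, mean ± SD.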

[5] = system: Heart; assay: Biodistribution in Swiss-Webster mouse heart at 3.7 MBq, iv after 30 mins; type: ADME, organism-based; conditions: in vivo, 0.5 h; method in brief: as §1
[6] = system: Kidney; assay: Biodistribution in Swiss-Webster mouse kidney at 3.7 MBq, iv after 5 mins; type: ADME, organism-based; conditions: in vivo; method in brief: as §1
[7] = system: Intestine; assay: Biodistribution in Swiss-Webster mouse intestine at 3.7 MBq, iv after 5 mins; type: ADME, organism-based; conditions: in vivo; method in brief: as §1
[8] = system: Liver; assay: Biodistribution in Swiss-Webster mouse liver at 3.7 MBq, iv after 30 mins; type: ADME, organism-based; conditions: in vivo, 0.5 h; method in brief: as §1
[9] = system: Stomach; assay: Biodistribution in Swiss-Webster mouse stomach at 3.7 MBq, iv after 60 mins; type: ADME, organism-based; conditions: in vivo, 1 h; method in brief: as §1
[10] = system: Lung; assay: Biodistribution in Swiss-Webster mouse lung at 3.7 MBq, iv after 5 mins; type: ADME, organism-based; conditions: in vivo; method in brief: as §1
[11] = system: Spleen; assay: Biodistribution in Swiss-Webster mouse spleen at 3.7 MBq, iv after 60 mins; type: ADME, organism-based; conditions: in vivo, 1 h; method in brief: as §1
[12] = Octanol-water partition coefficient, log P of the compound at pH 7.4; type: physicochemical
Method in brief: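 [11C]MeDAS (about 500,000 cpm, >98% radiochemical purity) was partitioned between n-octanol and phosphate buffer (pH 7.40) by vortexing 3 min at room temperature, then centrifuged at 3500 rpm for 5 min. The octanol layer was re-partitioned until values were consistent. logP = log of cpm/g octanol over cpm/g buffer, in triplicate.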

[13] = system: Liver; assay: Biodistribution in Swiss-Webster mouse liver at 3.7 MBq, iv after 5 mins; type: ADME, organism-based; conditions: in vivo; method in brief: as §1
[14] = system: Spleen; assay: Biodistribution in Swiss-Webster mouse spleen at 3.7 MBq, iv after 30 mins; type: ADME, organism-based; conditions: in vivo, 0.5 h; method in brief: as §1
[15] = system: Stomach; assay: Biodistribution in Swiss-Webster mouse stomach at 3.7 MBq, iv after 30 mins; type: ADME, organism-based; conditions: in vivo, 0.5 h; method in brief: as §1
[16] = system: Kidney; assay: Biodistribution in Swiss-Webster mouse kidney at 3.7 MBq, iv after 30 mins; type: ADME, organism-based; conditions: in vivo, 0.5 h; method in brief: as §1
[17] = system: Stomach; assay: Biodistribution in Swiss-Webster mouse stomach at 3.7 MBq, iv after 5 mins; type: ADME, organism-based; conditions: in vivo; method in brief: as §1
[18] = system: Kidney; assay: Biodistribution in Swiss-Webster mouse kidney at 3.7 MBq, iv after 60 mins; type: ADME, organism-based; conditions: in vivo, 1 h; method in brief: as §1
[19] = system: Intestine; assay: Biodistribution in Swiss-Webster mouse intestine at 3.7 MBq, iv after 60 mins; type: ADME, organism-based; conditions: in vivo, 1 h; method in brief: as §1
[20] = system: Brain; assay: Biodistribution in Swiss-Webster mouse brain at 3.7 MBq, iv after 60 mins; type: ADME, organism-based; conditions: in vivo, 1 h
Method in brief: (§2)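 [11C]MeDAS, up to 3.7 MBq (100 μCi), was injected into the tail vein of Swiss-Webster mice (20-25 g). Brains were removed at 5, 30 and 60 min, weighed and gamma-counted. Decay-corrected uptake is given as %ID/organ, n = 3, mean ± SD.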

[21] = Drug uptake in Plp-Akt-DD transgenic mouse corpus callosum 7.4 MBq, iv after 90 mins by microPET imaging analysis; conditions: in vivo, 1.5 h
[22] = system: Brain; assay: Drug uptake in Swiss-Webster mouse brain at 111 MBq, iv after 20 mins by autoradiography; type: ADME, organism-based; conditions: in vivo
[23] = system: Brain; assay: Drug uptake in Plp-Akt-DD transgenic mouse brain at 7.4 MBq, iv after 90 mins by microPET imaging analysis; conditions: in vivo, 1.5 h
[24] = Drug uptake in Swiss-Webster mouse corpus callosum at 111 MBq, iv after 20 mins by magnetic resonance imaging analysis in presence of BDB; type: ADME, organism-based; conditions: in vivo
[25] = system: Lung; assay: Biodistribution in Swiss-Webster mouse lung at 3.7 MBq, iv after 60 mins; type: ADME, organism-based; conditions: in vivo, 1 h; method in brief: as §1
[26] = system: Brain; assay: Biodistribution in Swiss-Webster mouse brain at 3.7 MBq, iv after 5 mins; type: ADME, organism-based; conditions: in vivo; method in brief: as §2
[27] = system: Brain; assay: Biodistribution in Swiss-Webster mouse brain at 3.7 MBq, iv after 30 mins; type: ADME, organism-based; conditions: in vivo, 0.5 h; method in brief: as §2
[28] = Drug uptake in Swiss-Webster mouse corpus callosum at 111 MBq, iv after 20 mins by magnetic resonance imaging analysis; type: ADME, organism-based; conditions: in vivo
[29] = system: Spleen; assay: Biodistribution in Swiss-Webster mouse spleen at 3.7 MBq, iv after 5 mins; type: ADME, organism-based; conditions: in vivo; method in brief: as §1
[30] = system: Liver; assay: Biodistribution in Swiss-Webster mouse liver at 3.7 MBq, iv after 60 mins; type: ADME, organism-based; conditions: in vivo, 1 h; method in brief: as §1
[31] = Drug uptake in Swiss-Webster mouse corpus callosum at 111 MBq, iv; conditions: in vivo
[32] = system: Heart; assay: Biodistribution in Swiss-Webster mouse heart at 3.7 MBq, iv after 5 mins; type: ADME, organism-based; conditions: in vivo; method in brief: as §1
[33] = system: Heart; assay: Biodistribution in Swiss-Webster mouse heart at 3.7 MBq, iv after 60 mins; type: ADME, organism-based; conditions: in vivo, 1 h; method in brief: as §1
[34] = system: Intestine; assay: Biodistribution in Swiss-Webster mouse intestine at 3.7 MBq, iv after 30 mins; type: ADME, organism-based; conditions: in vivo, 0.5 h; method in brief: as §1

Drug uptake [1]: Active
Drug uptake [3]: Active
SMILES: CNc1ccc(/C=C/c2ccc(N)cc2)cc1
Drug uptake [2]: Active

Drug uptake [4]: 0.76 %ID
Drug uptake [5]: 0.33 %ID
Drug uptake [6]: 2.69 %ID
Drug uptake [7]: 0.42 %ID
Drug uptake [8]: 10.83 %ID
Drug uptake [9]: 1.21 %ID
Drug uptake [10]: 0.85 %ID
Drug uptake [11]: 0.9 %ID
logD [12]: 2.25
Drug uptake [13]: 15.86 %ID
Drug uptake [14]: 0.39 %ID
Drug uptake [15]: 0.67 %ID
Drug uptake [16]: 2 %ID
Drug uptake [17]: 1 %ID
Drug uptake [18]: 1.78 %ID
Drug uptake [19]: 1.74 %ID
Drug uptake [20]: 1.37 %ID
Drug uptake [21]: Active
Drug uptake [22]: Active
Drug uptake [23]: Active
Drug uptake [24]: Not Active
Drug uptake [25]: 1.2 %ID
Drug uptake [26]: 2.56 %ID
Drug uptake [27]: 1.05 %ID
Drug uptake [28]: Active
Drug uptake [29]: 0.28 %ID
Drug uptake [30]: 7.75 %ID
Drug uptake [31]: Active
Drug uptake [32]: 0.4 %ID
Drug uptake [33]: 0.75 %ID
Drug uptake [34]: 0.65 %ID
SMILES: [11CH3]Nc1ccc(/C=C/c2ccc(N)cc2)cc1
